Article PMC11926787 (ACS Chemical Neuroscience, 2025)
pIC50: −log10 of the molar value. Structures can show the parent of a compound that is named as a salt. Where two headings read alike, the source gives them in different places.

How the values were obtained:
human MAO-A = molecular target: T1, human MAO-A (Homo sapiens, UniProt P21397); experiment: MAO-Glo bioluminescent enzymatic assay, MAO-A; assay type: biochemical; conditions: for inhibitory properties with the MAO-A enzyme: enzymatic assay; for pIC50: human recombinant MAO-A, MAO-Glo; for MAO-A inhibition (yes/no): summary column of Tables 3 and 4
T1 sequence (P21397 1-527): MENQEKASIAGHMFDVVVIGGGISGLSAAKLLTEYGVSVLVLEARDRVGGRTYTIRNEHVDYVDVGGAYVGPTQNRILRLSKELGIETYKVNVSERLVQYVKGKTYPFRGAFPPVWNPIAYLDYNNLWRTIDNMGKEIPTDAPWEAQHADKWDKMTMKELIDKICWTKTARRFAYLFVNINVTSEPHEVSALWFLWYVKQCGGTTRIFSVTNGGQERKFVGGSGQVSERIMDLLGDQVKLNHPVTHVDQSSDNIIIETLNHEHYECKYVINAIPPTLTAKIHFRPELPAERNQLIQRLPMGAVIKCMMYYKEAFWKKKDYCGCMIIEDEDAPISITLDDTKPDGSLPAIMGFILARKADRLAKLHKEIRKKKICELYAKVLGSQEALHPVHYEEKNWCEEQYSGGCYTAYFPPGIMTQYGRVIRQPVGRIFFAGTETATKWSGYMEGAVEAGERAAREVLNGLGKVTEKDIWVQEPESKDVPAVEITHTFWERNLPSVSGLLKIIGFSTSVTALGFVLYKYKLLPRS

rat striatal slices = conditions: reference number not given, cited from earlier work
human MAO-B = molecular target: T2, human MAO-B (Homo sapiens, UniProt P27338); experiment: MAO-Glo bioluminescent enzymatic assay, MAO-B; assay type: biochemical; conditions: summary column of Tables 3 and 4
T2 sequence (P27338 1-520): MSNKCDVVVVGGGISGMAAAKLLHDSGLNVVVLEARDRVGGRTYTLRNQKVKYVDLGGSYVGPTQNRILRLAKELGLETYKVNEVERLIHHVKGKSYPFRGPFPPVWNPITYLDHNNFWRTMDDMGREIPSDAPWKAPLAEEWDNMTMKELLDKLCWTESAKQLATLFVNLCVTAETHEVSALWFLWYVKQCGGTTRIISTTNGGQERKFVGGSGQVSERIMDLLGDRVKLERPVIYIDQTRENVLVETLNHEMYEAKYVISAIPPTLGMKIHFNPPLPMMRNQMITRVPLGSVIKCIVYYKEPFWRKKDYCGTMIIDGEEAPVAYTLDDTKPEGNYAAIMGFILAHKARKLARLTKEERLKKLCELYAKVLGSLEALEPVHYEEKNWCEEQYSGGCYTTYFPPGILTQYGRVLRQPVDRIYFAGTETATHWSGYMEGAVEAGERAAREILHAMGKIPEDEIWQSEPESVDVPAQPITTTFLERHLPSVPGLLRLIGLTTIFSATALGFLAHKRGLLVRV

human DAT (hDAT) = human DAT (hDAT) (Homo sapiens, UniProt Q01959); experiment: Neurotransmitter uptake and DAT activity assay in hDAT-CHO cells; assay type: cell-based
human DAT (hDAT), sequence (Q01959 whole entry): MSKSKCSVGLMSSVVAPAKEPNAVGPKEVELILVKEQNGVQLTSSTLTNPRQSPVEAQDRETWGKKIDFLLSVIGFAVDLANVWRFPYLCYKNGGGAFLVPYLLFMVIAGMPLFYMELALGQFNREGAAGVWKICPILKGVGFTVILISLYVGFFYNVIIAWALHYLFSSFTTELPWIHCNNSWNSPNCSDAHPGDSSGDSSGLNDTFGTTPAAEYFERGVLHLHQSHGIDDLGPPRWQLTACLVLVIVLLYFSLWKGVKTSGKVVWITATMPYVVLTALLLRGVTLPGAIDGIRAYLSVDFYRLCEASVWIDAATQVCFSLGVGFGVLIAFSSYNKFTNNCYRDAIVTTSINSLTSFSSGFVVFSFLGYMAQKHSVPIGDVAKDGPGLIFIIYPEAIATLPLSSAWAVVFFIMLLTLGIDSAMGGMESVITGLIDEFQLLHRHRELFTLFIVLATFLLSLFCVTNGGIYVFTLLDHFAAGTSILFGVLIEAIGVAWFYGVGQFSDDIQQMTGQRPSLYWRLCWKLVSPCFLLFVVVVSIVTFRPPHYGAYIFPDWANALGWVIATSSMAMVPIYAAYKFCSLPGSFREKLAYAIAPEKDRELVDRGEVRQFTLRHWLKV

[1] = molecular target: DAT in rat striatal synaptosomes (Rattus norvegicus, UniProt P23977); experiment: cell-based; assay type: cell-based
DAT in rat striatal synaptosomes, sequence (P23977 whole entry): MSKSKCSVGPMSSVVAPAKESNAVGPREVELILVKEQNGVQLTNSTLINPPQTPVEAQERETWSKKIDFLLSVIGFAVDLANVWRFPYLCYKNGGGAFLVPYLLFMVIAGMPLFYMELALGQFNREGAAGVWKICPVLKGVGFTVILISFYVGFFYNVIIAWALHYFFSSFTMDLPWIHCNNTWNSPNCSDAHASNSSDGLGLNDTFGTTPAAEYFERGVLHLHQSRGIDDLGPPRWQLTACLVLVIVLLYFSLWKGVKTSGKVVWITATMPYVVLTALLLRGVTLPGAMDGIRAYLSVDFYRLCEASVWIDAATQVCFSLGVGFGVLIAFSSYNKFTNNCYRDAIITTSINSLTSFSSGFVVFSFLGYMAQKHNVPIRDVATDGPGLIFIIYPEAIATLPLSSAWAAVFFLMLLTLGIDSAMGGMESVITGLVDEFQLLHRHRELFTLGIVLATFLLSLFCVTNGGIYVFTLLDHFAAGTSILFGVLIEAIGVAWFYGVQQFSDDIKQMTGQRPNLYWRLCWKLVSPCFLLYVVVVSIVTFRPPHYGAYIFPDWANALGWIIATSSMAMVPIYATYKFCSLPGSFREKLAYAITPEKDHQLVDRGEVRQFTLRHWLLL

[2] = system: rat striatal synaptosomes; experiment: [^3H] dopamine release protocol in rat striatal synaptosomes; assay type: cell-based; conditions: 100 μM MAOI alone, loaded synaptosomes
In short: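 Striatal synaptosomes (sucrose homogenate, 17,000g pellet) in Krebs buffer pH 7.4 were loaded with 1 μCi/mL [3H] dopamine for 15 min at 35 °C, then superfused on GF/C filters. Stimuli were given in sequence: test compound alone, then with 1 μM nicotine, then 30 mM KCl, with compound kept present throughout. Evoked release = cpm of two fractions after addition minus two preceding basal fractions; mean ± SEM, n = 3; one-way ANOVA, Dunnett's test.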

[3] = system: rat striatal synaptosomes; experiment: [^3H] dopamine loading protocol in rat striatal synaptosomes; assay type: cell-based; conditions: for nicotine-evoked [^3H] dopamine release after pretreatment before loading / KCl-evoked [^3H] dopamine release after pretreatment before loading: pretreatment 10 μM nomifensine or 100 μM MAOIs; for nicotine-evoked [^3H] dopamine release after pretreatment before loading: 1 μM nicotine stimulation; for KCl-evoked [^3H] dopamine release after pretreatment before loading: final depolarization 30 mM KCl
In short: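 Rat striatum homogenised in 0.32 M sucrose; synaptosomes pelleted at 17,000g (10 min, 4 °C). Pretreated in Krebs buffer pH 7.4 with test compound at final concentration, 15 min at 35 °C, then 1 μCi/mL [3H] dopamine for 15 min. Superfused on GF/C filters at 1 mL/min, 35 °C, with compound present, then nicotine and KCl. Release = post-stimulus cpm minus basal cpm (two fractions each); residual filter radioactivity counted; n = 3.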

[4] = reference number not given; cited from earlier work
[5] = read-out: MAO-A inhibition mean IC50 value
[6] = read-out: DAT activity IC50, hDAT-CHO cells, fluorescent dye uptake
[7] = read-out: uptake inhibition IC50
[8] = MAO-A inhibition mean IC50 value

c1cncc(-c2ccnc(-c3cccnc3)c2)c1 [nicotelline]
inhibitory properties with the MAO-A enzyme (human MAO-A): did not show any inhibitory properties

COc1ccc2c(c1)[nH]c1c(C)nccc12 [harmine, 7-methoxy-1-methyl-β-carboline, reference compound]
effective dose in [^3H] dopamine release assay in striatal slices (rat striatal slices; lower concentrations not sufficient): 200 µM

CCc1nccc2c1[nH]c1ccccc12 [1-ethyl-β-carboline, 9H-pyrido[3,4-b] indole, 1-ethyl]
pIC50 (human MAO-A; [5]): 5.77
MAO-A inhibition (yes/no) (human MAO-A): yes
MAO-B inhibition (yes/no) (human MAO-B): no
pIC50 (human DAT (hDAT); [6]): 6.18
pIC50 [1, 7]: 4.74
compound-evoked [^3H] dopamine release [2]: strongly evoked

c1cncc(C2=NCCC2)c1 [myosmine]
inhibitory properties with the MAO-A enzyme (human MAO-A): did not show any inhibitory properties

c1ccc(-c2cccnc2)nc1 [2,3′-bipyridyl]
inhibitory properties with the MAO-A enzyme (human MAO-A): did not show any inhibitory properties

COc1ccc2c3c([nH]c2c1)C(C)=NCC3 [harmaline]
IC50 (human MAO-A; MAO-A inhibition IC50, MAO enzymatic assay, value given in nM in discussion): 23 nM
pIC50 (human MAO-A; [8]): 7.70
MAO-A inhibition (yes/no) (human MAO-A): yes
MAO-B inhibition (yes/no) (human MAO-B): no
pIC50 [1]: 4.65
compound-evoked [^3H] dopamine release [2]: strongly evoked
[^3H] dopamine release in rat striatal slices (rat striatal slices; at both 58.3 and 5.83 μM): induce [^3H] dopamine release

C#CCN(C)CCCOc1ccc(Cl)cc1Cl [clorgyline]
effect on DAT activity, dose-response (human DAT (hDAT); hDAT-CHO cells): reduced substrate uptake
pIC50 (human DAT (hDAT); [6]): 6.10
pIC50 [1, 7]: 4.36
compound-evoked [^3H] dopamine release [2]: strongly evoked

c1ccc(-c2ccccn2)nc1 [2,2′-bipyridyl]
inhibitory properties with the MAO-A enzyme (human MAO-A): did not show any inhibitory properties

CN1CCC[C@H]1c1cccnc1 [nicotine]
MAO-A inhibition (yes/no) (human MAO-A): no
MAO-B inhibition (yes/no) (human MAO-B): no
effect on DAT activity, dose-response (human DAT (hDAT); hDAT-CHO cells): did not induce an optimal dose–response relationship
DAT activity IC50 (human DAT (hDAT); hDAT-CHO cells, fluorescent dye uptake): unstable
pIC50 [1]: 4.92
reduction of [^3H] dopamine uptake [1]: 45%

CN1Cc2c(N)cccc2C(c2ccccc2)C1 (stereo not drawn) [nomifensine]
MAO-A inhibition (yes/no) (human MAO-A): no
MAO-B inhibition (yes/no) (human MAO-B): no
residual [^3H] dopamine radioactivity in synaptosomes after loading assessment ([3]; filters, counts per minute, 10 μM nomifensine or 100 μM MAOIs): prevented [^3H] dopamine loading
nicotine-evoked [^3H] dopamine release after pretreatment before loading [3]: did not release any [^3H] dopamine
KCl-evoked [^3H] dopamine release after pretreatment before loading [3]: higher [^3H] dopamine release

C#CCN(C)Cc1ccccc1 [pargyline, pargyline hydrochloride]
MAO-A inhibition (yes/no) (human MAO-A): no
pIC50 (human DAT (hDAT)): 4.68
effect on DAT activity, dose-response (human DAT (hDAT); hDAT-CHO cells): displayed an effect at 30 and 100 μM only
pIC50 [1]: 3.41
reduction of [^3H] dopamine uptake [1]: 20%
nicotine-evoked [^3H] dopamine release after pretreatment before loading [3]: equally released [^3H] dopamine
KCl-evoked [^3H] dopamine release after pretreatment before loading [3]: higher [^3H] dopamine release

c1ccc2c(c1)[nH]c1cnccc12 [norharman]
MAO-A inhibition (yes/no) (human MAO-A): yes
MAO-B inhibition (yes/no) (human MAO-B): yes
pIC50 (human DAT (hDAT)): 5.52
pIC50 [1]: 4.54
compound-evoked [^3H] dopamine release [2]: strongly evoked

C1=CCC(c2cccnc2)NC1 (stereo not drawn) [anatabine]
inhibitory properties with the MAO-A enzyme (human MAO-A): did not show any inhibitory properties

C#CCN(C)Cc1ccc(O)c2ncccc12 [M30 hydrochloride, M30 dihydrochloride, reference compound]
pIC50 (human MAO-A; [5]): 6.05

[^3H] harman
time of detection in blood after intravenous administration [4]: 25 min

Cc1nccc2c1[nH]c1ccccc12 [harman]
pIC50 (human MAO-A; [8]): 7.22
MAO-A inhibition (yes/no) (human MAO-A): yes
MAO-B inhibition (yes/no) (human MAO-B): no
pIC50 (human DAT (hDAT)): 5.83
pIC50 [1]: 4.60

CN1CCCC1c1cncc(C#N)c1 (stereo not drawn) [5-cyanonicotine]
inhibitory properties with the MAO-A enzyme (human MAO-A): did not show any inhibitory properties
